Screening results: PubChem BioAssay, several laboratories
FXN GAA850 act – activators of GAA850 frataxin (FXN) promoter; HEK293 lucGAA850 FXN promoter luciferase reporter, 24 h; percent of 10 µM SAHA response; activation, % at 6 µM; 360,000 compounds, 0.56% hits; AID 540364;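 active = activation above the average of all compounds screened plus 3 SD, cutoff fixed separately per campaign, cut at about 7.5% in these data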;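 note: 0% = DMSO wells and 100% = 10 µM SAHA wells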
AHR act – human AHR activation | activation, % at 5 µM | AHR-responsive luciferase reporter cells, luminescence | P35869 | 320,000 compounds, 2.5% hits | AID 2796; in the data active = activation above about 47%;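 note: 0% = vehicle wells and 100% = reference agonist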
SR-BI HDL uptake – blocks mouse SR-BI lipid uptake from DiI-HDL. Q61009. ldlA[mSR-BI] CHO cells, DiI-HDL uptake fluorescence, 3 h. inhibition, % at 12.5 µM. 320,000 compounds, 0.96% hits;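 active = mean replicate inhibition of at least 70% and a set share of replicates each scoring 70 or more; inconclusive = meets just one of the two criteria; inactive = fails both criteria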;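 note: 0% = median of neutral control wells and 100% = median of positive control wells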
Target sequence (Q61009 whole entry, looked up): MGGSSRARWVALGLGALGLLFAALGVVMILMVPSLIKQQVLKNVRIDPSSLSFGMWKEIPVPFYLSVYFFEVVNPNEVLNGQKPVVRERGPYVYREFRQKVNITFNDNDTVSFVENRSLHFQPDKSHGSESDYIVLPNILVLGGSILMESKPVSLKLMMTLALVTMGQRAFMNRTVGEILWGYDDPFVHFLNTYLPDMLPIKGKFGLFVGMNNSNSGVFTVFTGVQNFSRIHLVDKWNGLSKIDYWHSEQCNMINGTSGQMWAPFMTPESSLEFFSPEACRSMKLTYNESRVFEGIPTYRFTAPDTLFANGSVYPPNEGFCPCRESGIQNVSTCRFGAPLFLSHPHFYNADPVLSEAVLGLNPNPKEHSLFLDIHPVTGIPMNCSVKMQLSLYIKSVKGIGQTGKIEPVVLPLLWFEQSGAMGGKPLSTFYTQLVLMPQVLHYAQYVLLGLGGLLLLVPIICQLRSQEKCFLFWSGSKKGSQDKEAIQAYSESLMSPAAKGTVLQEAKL
HIF act – HIF pathway transcriptional activation; activation, % at 7.5 µM (by protocol); U2OS HRE-luciferase reporter, luminescence; normalized: DMSO 0%, desferrioxamine 100%; 300,000 compounds, 0.32% hits;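 active = mean activation of at least 10% of the iron chelator positive control signal, with at least half of replicates also reaching 10%; inconclusive = mean and replicate majority disagree about reaching 10%; inactive = mean and most replicates under 10%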
ABCB6 inh MLPCN – blocks the human ABCB6 transporter; Q9NP58; K562-ABCB6 porphyrin accumulation, flow cytometry, 1 h; active compounds read low; fluorescence ratio to DMSO, % at 10 µM; 360,000 compounds, 0.19% hits; AID 602162;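 active = fluorescence ratio to DMSO below 75%, the collection mean minus 3 SD; inconclusive = too few cells collected in the well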;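 note: signal is porphyrin accumulated inside mitochondria; 100% equals median channel fluorescence of DMSO control wells; lower ratio means ABCB6 inhibition with less porphyrin fluorescence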
SR-BI DiI-HDL act – SR-BI HDL lipid transfer activation; AID 504775; CHO ldlA[mSR-BI] cells, DiI-HDL uptake fluorescence, 3 h; 100 = double the neutral-control signal; activation, % at 12.5 µM; 320,000 compounds, 0.096% hits;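 active = mean replicate activation of at least 60% and every replicate at or above 60%; inconclusive = mean or all-replicate condition met, but not both; inactive = mean below 60% and not all replicates reaching 60%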;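 note: 0% = median plate neutral-control signal and 100% = twice that signal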
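Test system: SR-BI-overexpressing, LDLR-lacking CHO cells. Measured by: DiI fluorescence, bottom read. Medium: Ham's F12 with 0.5% BSA, HEPES 25 mM, pH 7.4. Timing: 3 h uptake period with compound, 37 °C.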
The depositor's hits bear a star; ? = inconclusive; nt = not tested or not shown. A selection: hits, their analogues and other compounds. The true share with any hit is near 3.9%.

SMILES	FXN GAA850 act	AHR act	SR-BI HDL uptake	HIF act	ABCB6 inh MLPCN	SR-BI DiI-HDL act
N#Cc1c(NC(=O)CN2CCN(C(=O)c3ccco3)CC2)sc2c1CCCCC2	0	1	83*	0	98	-83
OCc1cc(Br)ccc1OCc1nc2ccccc2s1	3	48*	nt	6	97	nt
CNC(C)C#Cc1ccc2oc3cccc(OC)c3c(=O)c2c1 (centres undefined)	7.8*	-5	24	4	96	-24
Oc1ccccc1-c1cc(-c2cccc(F)c2)n[nH]1	7	72*	19	5	99	-19
Cc1c(Nc2nc3ccccc3nc2NS(=O)(=O)c2cccc(Cl)c2)c(=O)n(-c2ccccc2)n1C	3	0	2	0	100	-2
O=C(COC(=O)c1ccncc1)NC(=O)C1CCCCC1	1	-2	-8	0	93	8
O=C(/C=C/c1cccc2ccccc12)NCCC1=CCCCC1	3	5	-40	1	97	40
CS(=O)(=O)Nc1ccccc1C(=O)Nc1cc2c(cc1C(=O)O)OCCCO2	-1	0	-6	-1	96	6
COc1ccc(NC(=S)Nc2ccc3nccnc3c2)cc1	3	7	-27	2	100	27
O=C(Cn1cnc2cc([N+](=O)[O-])ccc2c1=O)Nc1ccccc1Cl	0	2	1	0	98	-1
OCCNc1ncnc2ccc(Br)cc12	-4	5	nt	0	70*	nt
CC(C)CC1Nc2ncnc(N3CCN(c4ccccc4)CC3)c2N(Cc2ccc(Br)cc2)C1=O (centres undefined)	-1	6	-1	1	113	1
O=C(CSC1=Nc2ccccc2C2CC=NN12)Nc1ccc(F)c(F)c1F (centres undefined)	3	51*	31	nt	103	-31
O=C(Nc1cccc(S(=O)(=O)NC2=NCCCCC2)c1)c1cc(-c2ccccc2)nc2ccccc12	1	3	77*	0	93	-77
COc1cc(C(=O)Nc2ccc(Cl)c([N+](=O)[O-])c2)cc(OC)c1OC	1	11	80*	0	101	-80
O=C(Nc1ccc(F)c(F)c1)C1CCCN1S(=O)(=O)c1ccc(F)cc1 (centres undefined)	0	2	-35	0	101	35
Cc1ccc(C(=O)c2oc3ccccc3c2NC(=O)c2cc(-c3ccccc3O)n[nH]2)cc1	1	51*	53	-1	95	-53
CC(C)c1ccc(C(C(=O)NC2CCCCC2)N(C(=O)c2ccccn2)c2cccnc2)cc1 (centres undefined)	2	-1	-9	-2	91	9
Cc1ccc(NC(=O)c2cc(C(=O)c3cc(Cl)ccc3O)cn(-c3ccc(C)cc3)c2=O)cc1	1	19	83*	-1	94	-83
CCOC(=O)c1cnc2ccc(Br)cc2c1NCCO	2	2	-8	0	95	8
CCc1ccccc1Nc1nc2ccccc2[nH]1	0	3	nt	1	99	nt
CCOc1ccc(-n2c(=O)[nH]cc(C(=O)N3CCCc4ccccc43)c2=O)cc1	-3	2	26	1	98	-26
COc1ccccc1NC(=S)NC1CC2CCC1C2 (centres undefined)	2	-2	35	-1	101	-35
Cc1nnc(-c2cccc(Br)c2)c2cn(-c3ccc(Br)cc3)nc12	-2	89*	64	0	101	-64
CCN(CC)C(=N)/C(C#N)=N/Nc1ccc(C)cc1	6	75*	0	3	113	0
Cc1cc(C)n(Cc2ccc(NC(=O)c3c([N+](=O)[O-])c(C)nn3C)cc2)n1	1	1	18	0	100	-18
CCOc1ccccc1C(=O)Nc1ccccc1O	0	25	16	0	100	-16
CCCNc1nc2ccccc2n2c(C)nnc12	3	18	-9	2	98	9
COCCCN1CC(=O)N2C(c3cccc(C)c3)c3[nH]c4ccccc4c3C[C@H]2C1=O (some centres undefined)	-2	11	76*	-1	99	-76
